# Screens: PubChem, Broad Institute
# Most compounds without a hit are left out; they make up all but 2.1% or so of the library.
# aSyn 5UTR inh: MLPCN primary screen, SNCA 5' untranslated region | alpha-synuclein 5'UTR reporter, inhibitor activity | inhibition, % (tested at 7.5 µM) | hit rate 0.82% among 300,000 | AID 1813, 2009; in the data active = inhibition above about 60%; inconclusive = no clear call, values can overlap the other calls;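 note: H4 neuroglioblastoma cells stably carrying SNCA 5'UTR luciferase fusion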
# EWS-Fli block: EWS/Fli-driven NR0B1 reporter inhibitors, primary screen, A673 cells, NR0B1 luciferase, luminescence, MLPCN library. inhibition, % at 12.6 µM. viability-normalised. hit rate 0.67% among 350,000;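 active = mean inhibition of at least 50% after viability correction, with every replicate also passing that limit; inconclusive = mean reaches 50% but only one of two replicates passes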;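 note: firefly luciferase signal divided by Alamar Blue viability fluorescence both relative to DMSO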
# Shn3 3UTR inh: reduction of Shn3 3'UTR firefly luciferase signal, primary screen, Schnurri-3 inhibitor project, cell-based, Clone20 osteoblasts, set 2. Clone20 osteoblast Shn3 3'UTR firefly luciferase, 24 h. inhibition, % at 12.5 µM. hit rate 0.52% among 360,000. AID 588674, 2011;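 active = mean inhibition of at least 75% with every replicate also reaching 75%; inconclusive = mean inhibition at least 75% but some replicate below; inactive = mean inhibition below 75%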
# EBV LMP1 NFkB: EBV LMP1-driven NF-kappaB luciferase reporter inhibitors, primary screen, cell-based, luminescence, single point; LMP1-induced NF-kappaB luciferase reporter cells; inhibition, % at 12.5 µM; hit rate 0.69% among 350,000; AID 504558, 2011; in the data active = inhibition above about 41%; inconclusive = no clear call, values can overlap the other calls
# PAX8 inh HTS: inhibitors of PAX8-driven TPO luciferase reporter, primary screen, RMG-I cells, single concentration; SteadyGlo, 24 h; hit rate 1.2% among 360,000; AID 652154, 2013; inhibition, % at 12.6 µM;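 active = mean replicate inhibition at least 60% with every replicate also reaching 60%; inconclusive = only one of the two criteria is met; inactive = mean below 60% and not all replicates reaching 60%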;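 note: luciferase light reporting Pax8 driven TPO promoter activity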
# FN deposit inh: inhibitors of fibronectin matrix deposition, primary screen, AH1F cells, Alexa488-fibronectin fluorescence, plate reader. hit rate 0.086% among 350,000. AH1F fibroblasts, overnight. AID 743247, 2014. inhibition, % at 12.6 µM;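 active = mean inhibition across replicates of 30% or more, regardless of how many single replicates reach that level; inconclusive = mean under 30% yet at least half of replicates reach 30%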
#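 Material: AH1F fibroblast monolayer depositing Alexa488-labelled fibronectin into matrix / Amount: 10000 AH1F cells per well / Signal: fluorescence 485/525 nm / Medium: DMEM, 2% serum / Compound: single dose, pinned / Incubation: 1 h cell adhesion before compound, then overnight fibronectin incubation / Reagent: Alexa488-FN, 24 nM final / Read-out: inhibition of fibronectin deposition signal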
# Hits are given with their value; – = inactive; ? = inconclusive; · = no result given.
SMILES,aSyn 5UTR inh,EWS-Fli block,Shn3 3UTR inh,EBV LMP1 NFkB,PAX8 inh HTS,FN deposit inh
O=[N+]([O-])c1cc(Cl)ccc1Sc1cccc2cccnc12,–,–,–,–,·,·
Fc1ccc(-c2nnc(-n3nnc4ccccc43)c3ccccc23)cc1,–,·,–,53,–,–
CO[C@H]1CN(C)C(=O)c2cc(NC(C)=O)ccc2OC[C@@H](C)N(CCc2ccccc2)C[C@H]1C,·,–,·,·,·,–
Cc1cccc(S(=O)(=O)N2CCCc3ccccc32)c1,–,–,–,48,–,–
COc1cccc(/C=N/NC(=O)C(=O)Nc2ccccc2OC(F)(F)C(F)F)c1O,71.5,–,–,–,–,–
C[C@@H]1CN([C@H](C)CO)C(=O)c2cc(NC(=O)Cc3ccccc3)ccc2O[C@@H](C)CCCCO[C@H]1CN(C)Cc1ccc(C(F)(F)F)cc1,·,–,·,·,80,·
CNC[C@H]1Oc2ccc(NS(=O)(=O)c3ccc(OC)cc3)cc2CC(=O)N([C@H](C)CO)C[C@@H]1C,·,–,·,·,–,·
COCCN=c1scc(-c2ccco2)n1/N=C/c1ccc(O)c(O)c1O,·,–,–,–,–,–
COc1ccc(-c2cc(C(=O)N3CCOCC3)no2)cc1,72.6,–,–,–,–,–
N#Cc1ccc(-c2nc3cc(Cl)ccc3c(=O)n2O)cc1,–,–,–,–,–,–
COc1ccc(OC)c(N(CCN2C(=O)c3ccccc3C2=O)C(=O)CCl)c1,·,?,–,–,103.8,–
C[C@@H]1CN([C@H](C)CO)C(=O)c2cc(NC(=O)NC3CCCCC3)ccc2O[C@@H](C)CCCCO[C@H]1CN(C)Cc1ccc(C(F)(F)F)cc1,·,–,·,·,105.1,·
Cc1ccccc1Cn1cc(NC(=O)c2noc(C(C)C)c2[N+](=O)[O-])cn1,106,–,–,–,–,–
COc1ccc(C2c3ccc4ccccc4c3Oc3ncn(CCCN(C)C)c(=N)c32)cc1 (stereo unspecified),90,63,–,–,–,–
C[C@H]1CCCCO[C@@H](CN(C)Cc2ccc(C(=O)O)cc2)[C@@H](C)CN([C@@H](C)CO)C(=O)c2cc(NC(=O)Nc3ccc(F)cc3)ccc2O1,·,–,·,·,–,·
C=CCn1c(SCc2csc(C)n2)nc2sc3c(c2c1=O)CCCC3,–,·,–,44,·,·
CC(=O)N(C)C[C@@H]1Oc2ccc(NC(=O)NC(C)C)cc2CC(=O)N(C)C[C@H]1C,·,·,·,·,·,–
Cc1noc(C)c1NC(=O)N(C)C[C@H]1Oc2ccc(NS(=O)(=O)c3c(C)noc3C)cc2CC(=O)N([C@@H](C)CO)C[C@@H]1C,·,–,·,·,–,–
CCCNC(=O)C[C@@H]1CC[C@@H]2[C@@H](COc3ccc(NC(=O)c4cccc(C(F)(F)F)c4)cc3C(=O)N2C)O1,·,–,·,·,–,–
CCC(C)c1ccc(NC(=O)COC(=O)CCNC(=O)c2ccco2)cc1 (stereo unspecified),·,–,–,–,–,·
Cn1cc(SCC(=O)NCC2CCCO2)c2ccccc21 (stereo unspecified),–,–,–,85,–,–
C[C@@H]1CN([C@@H](C)CO)C(=O)c2cc(NC(=O)CCN3CCOCC3)ccc2O[C@H]1CN(C)Cc1ccc(Cl)c(Cl)c1,·,·,·,·,–,·
Cc1cccc(C)c1NC(=O)COC(=O)c1cccc2c1C(=O)c1ccccc1C2=O,67.9,–,–,–,–,–
CCC(=O)Nc1ccc2c(c1)OC[C@@H](C)N(C(=O)CN(C)C)C[C@H](C)[C@@H](OC)CN(C)C2=O,·,–,·,·,–,–
Cc1oc2c(c1C(=O)O)C(=O)c1ccccc1C2=O,–,–,–,–,–,–
SMILES,aSyn 5UTR inh,EWS-Fli block,Shn3 3UTR inh,EBV LMP1 NFkB,PAX8 inh HTS,FN deposit inh
CCCC#Cc1ccc2c(c1)[C@@H]1[C@@H](CCN1S(=O)(=O)c1ccc(C)cc1)[C@@H](CO)N2C,·,–,·,·,–,–
CC(=O)Nc1nc(NC(=O)/C=C/c2ccccc2)n(-c2ccccc2)n1,79,·,–,–,–,–
OC[C@@H]1CC[C@@H]2O[C@H](CCc3ccc(C#CCc4ccccc4)cc3)[C@@H](n3cc(-c4ccccc4)nn3)C[C@@H]2O1,·,–,·,·,72,·
COC(=O)/C(=C1/Oc2cc(C)oc(=O)c2S1)C(F)(F)F,–,54.4,96.7,–,·,·
C[C@H]1CN([C@@H](C)CO)C(=O)c2cccc(NS(=O)(=O)c3cn(C)cn3)c2O[C@@H]1CN(C)CC1CC1,·,–,·,·,·,·
CC(C)CC#Cc1ccc2c(c1)O[C@H](CN(C)C(=O)c1cnccn1)[C@H](C)CN([C@@H](C)CO)S2(=O)=O,·,–,·,·,–,·
CCOC(=O)c1ccc(NC(=O)c2nc(S(=O)(=O)Cc3ccccc3)ncc2Cl)cc1,?,·,96.1,–,–,47.5
O=C(C[C@@H]1CC[C@H](NC(=O)Nc2ccccc2F)[C@H](CO)O1)NCc1ccc(F)cc1,·,–,·,·,·,·
CN(C)c1ccc(-c2nc3ccccc3c(=O)[nH]2)cc1,–,62.0,–,–,80.7,–
COc1ccccc1/C=N\NC(=O)c1c(C)nc2ccc(Cl)cn12,–,–,–,–,–,–
Cc1ccc(C(=O)Nc2ccc3c(c2)OCCO3)cc1,89,69,–,43,–,–
O=C1C=CC(=O)N1c1ccc(O)cc1,–,–,–,–,–,–
Cc1ccc(Nc2nc3c(c(=O)[nH]2)CCCC3)cc1,–,·,–,–,·,·
CO[C@@H]1CN(C)C(=O)c2cc(NC(=O)Nc3ccc4c(c3)OCO4)ccc2OC[C@H](C)NC[C@H]1C,·,–,·,·,–,–
COCC(=O)Nc1ccc2c(c1)C(=O)N(C)[C@H]1CC[C@H](CC(=O)NCc3ccc(OC)cc3)O[C@@H]1CO2,·,–,·,·,–,–
Cc1cccc(CS(=O)(=O)c2ncc(Cl)c(C(=O)NCc3ccc4c(c3)OCO4)n2)c1,–,·,94,–,–,–
COc1ccc(CN2CCC(n3nccc3NC(=O)C3CC3)CC2)cc1O,–,–,–,–,–,–
CSc1cccc(CN2CCC(n3nccc3NC(=O)C3CC3)CC2)c1,–,·,–,56,–,–
C[C@@H]1CN([C@H](C)CO)C(=O)c2cc(N(C)C)ccc2O[C@@H](C)CCCCO[C@@H]1CN(C)C(=O)Nc1ccc2c(c1)OCO2,·,–,·,·,–,·
C/C(=N\NC(=O)c1ccc(Cn2cc([N+](=O)[O-])cn2)o1)c1cccc(NC(=O)c2cccnc2)c1,–,–,–,–,–,31
COC(=O)C[C@H]1CC[C@H]2[C@@H](COc3ccc(NC(=O)c4cncs4)cc3C(=O)N2C)O1,·,–,·,·,–,–
Cc1cc(C)cc(NC(=S)N=Nc2c(O)n(C)c3ccc(S(=O)(=O)N4CCOCC4)cc23)c1,63,–,–,–,–,–
